Assay [1] has as its system NOD mouse type B insulin-reactive CD4 T cells. In words: IL-2 secretion. The assay is classed as cell-based. The note with it: sample titration, IL-2 after 24 h (Fig. 2A). Summed up:
(§1)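 Equal numbers of T-cell hybridomas or TCR-transduced avatars and paraformaldehyde-fixed M12.C3.g7 (IAg7) B-lymphoma APCs are cultured overnight with peptide titrations up to 100 μg/mL. Peptides have B:19 C→A and are >95% pure, with an IAg7-binding HEL peptide as negative control. IL-2 is read by HT-2 growth/survival or ELISA. Potency is the log10 shift of parallel third-order polynomial fits versus WT8E9R (=1), averaged over three titrations.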

Assay [2] deals with NOD mouse type A insulin-reactive CD4 T cells. Put plainly: IL-2 secretion. Format: cell-based. To be noted: sample titration, IL-2 after 24 h (Fig. 2A). A digest of the protocol:
as §1

For assay [3], the system named is CD4 T cells of human T1D patients. The note with it: HLA-DQ8; ref [14], [15]; cited from earlier work.
For assay [4], the system named is IA^g7. To be noted: natural R at p9; ref [16]; cited from earlier work.

Where no end group is shown, it is not given here.

“8E9E: soluble mutated B:12–22 peptide, p9 R to E, B:19 C changed to A”: the “potency compared with WT8E9R” value in assay [1] is “no better than the WT peptide”. For the same substance, the “potency relative to WT8E9R” value in assay [2] was “about 100 ×”.

Turning to “B:11–23 peptide: versions of the B:11–23 peptide (identical between mice and humans) presented by DQ8 (LVEALYLVCGERG; ends and bridges not checked; UniProt P01308 35-47, looked up, fragment)”, in assay [3], the “human T-cell response to peptide bound to DQ8” value is given as “only when B:22R is mutated to E”. As to “B:22R to E mutated peptide: B:9–23 peptide with B:22R (p9) mutated to E, earlier work”, the “human T-cell response to peptide bound to DQ8” value in assay [3] is reported as “dramatically improved T-cell response”. Consider SHLVEALYLVCGERG [B:9–23], for which the “binding to IA^g7 in R3” value in assay [4] is on record as “greatly interferes with binding”.

(Values after PMC5776820 (Proceedings of the National Academy of Sciences of the …, 2017).)
